Our source for the outcome values is PubChem BioAssay AID588682 (Southern Research Specialized Biocontainment Screening …, 2011).

The experiment has as its system M17 leucyl aminopeptidase (Plasmodium falciparum 3D7). Description: PfM17LAP leucine aminopeptidase inhibitors, dose response, counter-screen for PfM1AAP inhibitor project, biochemical, QFRET (AID 588682). The procedure, abridged: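 System: recombinant Plasmodium falciparum M17 leucine aminopeptidase (rPFM17LAP) / Medium: Tris buffer, pH 7.5, with 2 mM CoCl2 / Also added: fluorogenic substrate, 0.1 mM / Doses: compound dose series from 100 to 0.2 µM / Schedule: 90 min, room temperature / Measured by: fluorescence 370/460 nm / Read-out: % enzyme inhibition / Controls: background wells lacking enzyme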
Background: The purpose of a counterscreen is to sort out artefacts and off-target activity.

Molecules are shown by their SMILES. Activity calls are given as the source filed them.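 The calls were made as follows: active = inhibition of 30% or more at any tested concentration; inactive = the rest.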

On to `CC[C@H](C)[C@H](NS(=O)(=O)c1ccc(Br)s1)C(=O)NCc1ccc(C(F)(F)F)cc1`, for which the outcome was inactive. `O=C(NCc1ccc2c(c1)OCO2)C1CCN(S(=O)(=O)c2ccc(-c3cccc(F)c3)s2)CC1`: the result was inactive. In the case of `CC(=O)Nc1cccc(-c2ccc(S(=O)(=O)N3CCC(C(=O)NCc4ccc5c(c4)OCO5)CC3)s2)c1` it was “inactive”. As to `COc1ccc(-c2ccc(S(=O)(=O)N3CCC(C(=O)NCc4ccc5c(c4)OCO5)CC3)s2)cc1`, the call was inactive. In the case of `O=C(NCc1ccc2c(c1)OCO2)C1CCN(S(=O)(=O)c2ccc(-c3cncc4ccccc34)s2)CC1` it was “inactive”. In the case of `CC[C@H](C)[C@H](NC(=O)c1ccc([N+](=O)[O-])cc1)C(=O)NCc1ccccc1` it was “inactive”. Under `CC[C@H](C)[C@H](NS(=O)(=O)c1ccc(Br)s1)C(=O)O` stands “inactive”.

Turning to `CC[C@H](C)[C@H](NS(=O)(=O)c1cccs1)C(=O)NCc1ccc(F)cc1`, the compound was classed as inactive. Regarding `O=C(NCc1ccc2c(c1)OCO2)C1CCN(S(=O)(=O)c2ccc(-c3ccccc3)s2)CC1`, the result was inactive. With `O=C(NCc1ccc2c(c1)OCO2)C1CCN(S(=O)(=O)c2ccc(-c3ccc(F)cc3)s2)CC1`, the compound was classed as inactive. In the case of `CC(C)(C)c1ccc(-c2ccc(S(=O)(=O)N3CCC(C(=O)NCc4ccc5c(c4)OCO5)CC3)s2)cc1` it was “inactive”; in that of `CC[C@H](C)[C@H](NC(=O)c1ccc([N+](=O)[O-])cc1)C(=O)NCc1ccc(C(F)(F)F)cc1`, “inactive”; in that of `CC[C@H](C)[C@H](NS(=O)(=O)c1ccc(Br)s1)C(=O)NCc1ccc(F)cc1`, “inactive”. Consider `CC[C@H](C)[C@H](NC(=O)c1ccc(C(C)(C)C)cc1)C(=O)NCc1ccc(C(F)(F)F)cc1`, for which the call was inactive.
